Source: article PMC3954503 (Journal of Medicinal Chemistry, 2014)
Where two headings read alike, the source gives them in different places. Values belong to the compound of their own block, whether it stands above or below them.

What was measured:
[1] = test system: HIV-1 FSS RNA upper stem-loop; assay: SPR binding to immobilized HIV-1 FSS RNA upper stem-loop; details: for increased affinity over 2 and 3 / weaker binding / decrease in affinity relative to dimers 4 and 5: SPR KD ratio
Summary of the method: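 Streptavidin (about 2000 RU) on a CM5 chip; 5′-biotin HIV-1 FSS RNA (500 nM) captured once at about 300 RU and once at about 1200 RU, against a biotin-blocked reference cell. Compound series run in (a) HBS pH 7.4 at 60 μL/min or (b) HEPES/NaCl/MgCl2/Tween-20 at 50 μL/min, each injection at least twice. For (a), ≥5 sensorgrams globally fit to a 1:1 Langmuir model; for (b), individual fits; ka, kd, KD derived.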

[2] = test system: HIV-1 FSS RNA upper stem-loop; details: conditions (a) HBS buffer; ref [35]; cited from earlier work
[3] = test system: pseudotyped HIV-1 virions; assay: Single-round infectivity assay with pseudotyped HIV-1; format: cell-based
tRNA = details: previously found; cited from earlier work
[4] = test system: Gag:Gag-Pol ratio in pseudotyped virions; assay: Western blot of isolated viral particles for RT and p24; format: cell-based, HIV-1; details: for RT in unprocessed Gag-Pol (p160) relative to mature RT (p66 + p51) / amount of RT relative to capsid protein p24: Western blot of viral particles; for amount of RT relative to capsid protein p24: as a function of added compound
Summary of the method: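 HEK293T producer cells co-transfected with env-deleted, GFP-carrying HIV-1NL4–3 proviral vector and VSV-G vector (1:0.5, Fugene HD). Test compound added 4 h post-transfection; virions collected from media at 24 h through a 0.45-μm filter. Equal p24-ELISA loads were pelleted through a 20% sucrose cushion at 100,000g, then Western blotted for RT and p24.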

[5] = test system: pDualHIV(0) transfected HEK 293FT cells; assay: Dual-luciferase control assay, pDualHIV; format: cell-based, human
Summary of the method: (§1)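 HEK 293FT cells plated at 1.5 × 10^4 cells/well 6 h before transfection, in DMEM with 10% FBS. Transfected with 0.2 μg reporter plasmid (lipofectamine 2000). At 5 h, test compound (0–50 μM) added in triplicate for 36 h at 37 °C. Cells PBS-washed and lysed; Rluc and Fluc read by dual-luciferase assay. Fluc/Rluc ratio expressed relative to untreated cells, set to 100%.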

HEK 293FT cells [6] = assay: WST-1 cell viability assay; format: cell-based, human; details: 24 h
Summary of the method: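 HEK 293FT cells grown to 80% confluence in 96-well plates (DMEM, 10% FBS, 37 °C). Test compound (up to 0.5 mM) or sterile water control added in triplicate for 24 h at 37 °C. Premix WST-1 reagent then added for 2 h at 37 °C. Absorbance at 450 minus 690 nm, blank-corrected, plotted against concentration; mean of three with SD.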

HTLV-2 FSS RNA = assay: SPR binding to HTLV-2 FSS RNA; details: concentrations up to 3 μM; HBS buffer
Summary of the method: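 SPR on a CM5 chip with about 2000 RU streptavidin, immobilized by EDC/NHS. 5′-Biotin HTLV-2 FSS RNA (500 nM) captured to about 300–1200 RU; the biotin-blocked flow cell served as reference. Test compound flowed at varying concentrations in HBS (0.01 M HEPES, 0.150 M NaCl, pH 7.4) at 60 μL/min. Each concentration injected at least twice; sensorgrams reference-subtracted and blank-corrected.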

HEK 293FT cells [7] = assay: Cell permeation by fluorescence microscopy; format: cell-based, human; details: HEK 293FT, 50, 100, 200, and 500 μM for 12 h
Summary of the method: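 HEK 293FT cells grown to 80% confluence at 37 °C, 5% CO2, in DMEM with 10% FBS and 1% penicillin-streptomycin. Cells exposed to test compound for 12 h (methods give 50 μM; the text lists 50–500 μM). Washed twice with PBS to remove surface-bound compound, then imaged in buffer by fluorescence microscopy with 358-nm excitation and 460-nm emission filters.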

HIV-1 FSS DNA = assay: Fluorescence titration with HIV-1 FSS DNA; format: binding; details: by fluorescence
Summary of the method: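 Fluorescence titration in 20 mM HEPES, 150 mM NaCl, with test compound at 1 μM. HIV-1 FSS RNA (10 μM stock) or FSS DNA (40 μM stock) titrated in. Each addition mixed, then 10 min to equilibrate. Benzo[g]quinoline fluorescence quenching read three times, 1 min apart, and corrected for dilution to give KD. Selectivity compares the FSS RNA and FSS DNA KDs.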

[8] = test system: HIV-1 FSS-dependent −1 frameshifting in HEK 293FT cells; assay: Dual-luciferase frameshift assay, pDualHIV; format: cell-based, human; details: pDualHIV(−1)
Summary of the method: as §1

HIV-1 FSS RNA = details: read-out: KD for HIV-1 FSS; ref [31]; cited from earlier work
[9] = conditions (a) HBS buffer (0.01 M HEPES, 0.150 M NaCl, pH = 7.4), global fit
[10] = conditions (b) 20 mM HEPES, 150 mM NaCl, 5 mM MgCl2, 0.005% Tween-20

binding to HIV-1 FSS RNA by SPR (qualitative) [1]: No binding was observed
Compound: 2-ethyl benzo[g]quinoline carboxylic acid

weaker binding / decrease in affinity relative to dimers 4 and 5 [1]: 200 fold | association rate, ka [1, 9]: (1.16 ± 0.06) × 10^3 M^–1s^-1 | dissociation rate kd [1, 9]: (2.25 ± 0.01) × 10^–2 s^–1
Compound: C=CC[C@H](NC(=O)c1cc2cc3ccccc3cc2nc1CC)C(=O)N1CCC[C@H]1C(=O)N[C@@H](Cc1ccccc1)C(=O)NCCCN [Compound 6]

weaker binding / decrease in affinity relative to dimers 4 and 5 [1]: approximately 200 fold | association rate, ka [1, 9]: (4.58 ± 1.27) × 10^3 M^–1s^-1 | dissociation rate kd [1, 9]: (1.21 ± 0.00) × 10^–2 s^–1
Compound: CCc1nc2cc3ccccc3cc2cc1C(=O)N[C@@H](C/C=C\C[C@H](N)C(=O)N1CCC[C@H]1C(=O)N[C@@H](Cc1ccccc1)C(=O)NCCCN)C(=O)N1CCC[C@H]1C(=O)N[C@@H](Cc1ccccc1)C(=O)NCCCN [Compound 7]

weaker binding / decrease in affinity relative to dimers 4 and 5 [1]: 30 fold | association rate, ka [1, 9]: (7.71 ± 4.9) × 10^3 M^–1s^-1 | dissociation rate kd [1, 9]: (1.63 ± 1.12) × 10^–1 s^–1
Compound: CCc1nc2cc3ccccc3cc2cc1C(=O)N[C@@H](C/C=C/C[C@H](N)C(=O)N1CCC[C@H]1C(=O)N[C@@H](Cc1ccccc1)C(=O)NCCCN)C(=O)N1CCC[C@H]1C(=O)N[C@@H](Cc1ccccc1)C(=O)NCCCN [Compound 8]

weaker binding / decrease in affinity relative to dimers 4 and 5 [1]: ~7 fold | association rate, ka [1, 9]: (1.07 ± 0.07) × 10^4 M^–1s^-1 | dissociation rate kd [1, 9]: (7.92 ± 0.53) × 10^–3 s^–1 | binding to HTLV-2 FSS by SPR (HTLV-2 FSS RNA): no binding was observed | cell penetration (internalization) (HEK 293FT cells [7]): internalized
Compound: CCc1nc2cc3ccccc3cc2cc1C(=O)N[C@@H](CSSC[C@H](NC(=O)c1cc2cc3ccccc3cc2nc1CC)C(=O)N1CCC[C@H]1C(=O)N[C@@H](Cc1ccccc1)C(=O)NCCCN)C(=O)N1CCC[C@H]1C(=O)N[C@@H](Cc1ccccc1)C(=O)NCCCN [Compound 11]
stimulation of HIV-1 frameshifting ([8]; concentrations above 10 µM not examined): approximately 25% | concentrations at which compound proved toxic (HEK 293FT cells [6]): above 10 μM

Further lines, the compound ahead of its results:

Compound: CCc1nc2ccccc2cc1C(=O)N[C@@H](C/C=C/C[C@H](NC(=O)c1cc2ccccc2nc1CC)C(=O)N1CCC[C@H]1C(=O)N[C@@H](Cc1ccccc1)C(=O)NCCCN)C(=O)N1CCC[C@H]1C(=O)N[C@@H](Cc1ccccc1)C(=O)NCCCN [Compound 3]
association rate, ka [2]: 1.62 × 10^3 M^–1s^-1 | dissociation rate kd [2]: 7.5 × 10^–3 s^–1 | activity in pseudotyped HIV-1 assay ([3]; preliminary experiments (data not shown)): no activity | affinity for tRNA (tRNA): no measurable affinity

Compound: CCc1nc2cc3ccccc3cc2cc1C(=O)N[C@@H](C/C=C\C[C@H](NC(=O)c1cc2cc3ccccc3cc2nc1CC)C(=O)N1CCC[C@H]1C(=O)N[C@@H](Cc1ccccc1)C(=O)NCCCN)C(=O)N1CCC[C@H]1C(=O)N[C@@H](Cc1ccccc1)C(=O)NCCCN [Compound 4]
lower concentration than RG501 for roughly equivalent increase in RT [4]: 37.5 fold | RT in unprocessed Gag-Pol (p160) relative to mature RT (p66 + p51) [4]: increased significantly | amount of RT relative to capsid protein p24 [4]: increasing amounts of RT | change in Fluc to Rluc ratio relative to untreated cells [5]: No change | increased affinity over 2 and 3 [1]: approximately 50 fold | association rate, ka [1, 9]: (4.25 ± 0.22) × 10^4 M^–1s^-1 | dissociation rate kd [1, 9]: (4.11 ± 0.02) × 10^–3 s^–1 | association rate, ka [1, 10]: (2.17 ± 0.77) × 10^4 M^–1s^-1 | dissociation rate kd [1, 10]: (1.35 ± 0.03) × 10^–3 s^–1 | Kd ([1]; read-out: affinity (KD) for HIV-1 FSS by SPR, HBS buffer): 89 nM | concentrations at which no significant toxicity occurred (HEK 293FT cells [6]): below 60 μM | binding to HTLV-2 FSS by SPR (HTLV-2 FSS RNA): no binding was observed | cell penetration (internalization) (HEK 293FT cells [7]): internalized

Compound: CCc1nc2cc3ccccc3cc2cc1C(=O)N[C@@H](C/C=C/C[C@H](NC(=O)c1cc2cc3ccccc3cc2nc1CC)C(=O)N1CCC[C@H]1C(=O)N[C@@H](Cc1ccccc1)C(=O)NCCCN)C(=O)N1CCC[C@H]1C(=O)N[C@@H](Cc1ccccc1)C(=O)NCCCN [Compound 5]
lower concentration than RG501 for roughly equivalent increase in RT [4]: 37.5 fold | RT in unprocessed Gag-Pol (p160) relative to mature RT (p66 + p51) [4]: increased significantly | amount of RT relative to capsid protein p24 [4]: increasing amounts of RT | change in Fluc to Rluc ratio relative to untreated cells [5]: No change | increased affinity over 2 and 3 [1]: approximately 50 fold | association rate, ka [1, 9]: (3.99 ± 0.37) × 10^4 M^–1s^-1 | dissociation rate kd [1, 9]: (3.75 ± 0.12) × 10^–3 s^–1 | association rate, ka [1, 10]: (3.68 ± 1.45) × 10^4 M^–1s^-1 | dissociation rate kd [1, 10]: (3.46 ± 2.05) × 10^–3 s^–1 | selectivity for FSS RNA vs FSS DNA (HIV-1 FSS DNA): no selectivity | concentrations at which no significant toxicity occurred (HEK 293FT cells [6]): below 60 μM | binding to HTLV-2 FSS by SPR (HTLV-2 FSS RNA): no binding was observed | cell penetration (internalization) (HEK 293FT cells [7]): internalized

Compound: NCCCNC(=O)[C@H](Cc1ccccc1)NC(=O)[C@@H]1CCCN1C(=O)[C@@H](N)C/C=C/C[C@H](N)C(=O)N1CCC[C@H]1C(=O)N[C@@H](Cc1ccccc1)C(=O)NCCCN [Compound 10]
increase in Fluc to Rluc ratio (−1 PRF) ([8]; at 50 μM, 36 h): no significant effect | binding to HIV-1 FSS RNA by SPR (qualitative) [1]: completely abrogated binding | association rate, ka ([1]; conditions a, b (both buffers)): none obsd | dissociation constant, KD ([1]; conditions a, b (both buffers)): none obsd | dissociation rate kd ([1]; conditions a, b (both buffers)): none obsd | decrease in infectivity ([3]; 40 μM, producer cells treated): modest decrease

Compound: COc1cccc2c1C(=O)c1c(O)c3c(c(O)c1C2=O)C[C@@](O)(C(=O)CO)C[C@@H]3O[C@H]1C[C@H](N)[C@H](O)[C@H](C)O1 [Doxorubicin]
Kd (HIV-1 FSS RNA): 2800 nM
